Calls of active or inactive are those of the source. No cut-off for these calls is given here.
Tests used:
Mus musculus [1] = assay: Induction of RANTES secretion in BALB/c mouse serum at 2 ug, iv after 2 hrs relative to control; type: functional
How it was run: (§1)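 BALB/c mice received an i.v. injection of 100 μl of glycolipid diluted to 20 μg/ml in saline from DMSO stock, with 1% DMSO as vehicle. Serum cytokines/chemokines were measured at 2 and 18 h after injection.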

[2] = Induction of GM-CSF secretion in human CD161+ CD3+ NKT cells at 10 ug/ml after 18 hrs relative to basal level; type: functional
How it was run: (§2)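 Human Vα24i NKT cell lines were expanded for 10 days on irradiated (3,000 rad) autologous immature DCs with 10 units/ml IL-2. The cells (1 × 10^5) were cocultured with 5 × 10^4 irradiated immature CD14+ DCs plus glycolipid at 10 μg/ml. Supernatants were collected at 18 h and read on a 22-plex Luminex bead panel. Triplicates, mean ± SD.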

4T1 = assay: Antitumor activity in mouse 4T1 cells xenografted BALB/c mouse assessed as suppression of tumor growth at 2 ug, iv; type: functional, cell-based
How it was run: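 BALB/c mice (n = 6) were inoculated s.c. with 4T1 breast cancer cells. From day 3 they were treated i.v. with glycolipid or vehicle twice weekly for 4 weeks. Tumor volume was recorded every 3 days for 1 month, and survival was monitored up to 54 days.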

dendritic [3] = assay: Activation of TCR in human immature dendritic cells assessed as increase in CREB phosphorylation; type: cell-based
How it was run: (§3)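 Human HeLa, HeLa-CD1d or autologous immature DCs were loaded with glycolipid at 10 μg/ml, or DMSO, for 2 h. Then 3 × 10^5 naïve CD161+/CD3+ NKT cells were added; these were bead-isolated and kept in 100 units/ml IL-2. After 5–10 min the cells were washed and lysed at 4°C. Phospho-CD3ε, ERK1/2 (Thr-185/Tyr-187) and CREB (Ser-133) were read by Luminex bead assay as median fluorescence normalized to total protein, expressed as fold over 1% DMSO.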

[4] = Induction of IL4 secretion in human CD161+ CD3+ NKT cells at 10 ug/ml after 18 hrs relative to basal level; type: functional; how it was run: as §2
Mus musculus [5] = assay: Induction of IL10 secretion in BALB/c mouse serum at 2 ug, iv after 18 hrs relative to control; type: functional; how it was run: as §1
Mus musculus [6] = assay: Induction of IL12p70 secretion in BALB/c mouse serum at 2 ug, iv after 18 hrs relative to control; type: functional; how it was run: as §1
Mus musculus [7] = assay: Induction of MCP1 secretion in BALB/c mouse serum at 2 ug, iv after 2 hrs relative to control; type: functional; how it was run: as §1
Mus musculus [8] = assay: Induction of IL3 secretion in BALB/c mouse serum at 2 ug, iv after 2 hrs relative to control; type: functional; how it was run: as §1
Mus musculus [9] = assay: Induction of GM-CSF secretion in BALB/c mouse serum at 2 ug, iv after 2 hrs relative to control; type: functional; how it was run: as §1
Mus musculus [10] = assay: Increase in CD8/CD4 T cell ratio in BALB/c mouse at 2 ug, iv after 72 hrs by flow cytometry; type: functional, organism-based
dendritic [11] = assay: Activation of TCR in human immature dendritic cells assessed as increase in ERK1/2 phosphorylation; type: cell-based; how it was run: as §3
[12] = Induction of MCP1 secretion in human CD161+ CD3+ NKT cells at 10 ug/ml after 18 hrs relative to basal level; type: functional; how it was run: as §2
Mus musculus [13] = assay: Induction of IL13 secretion in BALB/c mouse serum at 2 ug, iv after 2 hrs relative to control; type: functional; how it was run: as §1
[14] = Induction of IFN-gamma secretion in human CD161+ CD3+ NKT cells at 10 ug/ml after 18 hrs relative to basal level; type: functional; how it was run: as §2
[15] = Induction of IL12p40 secretion in human CD161+ CD3+ NKT cells at 10 ug/ml after 18 hrs relative to basal level; type: functional; how it was run: as §2
Mus musculus [16] = assay: Activation of dendritic cells in BALB/c mouse at 2 ug, iv after 72 hrs by flow cytometry; type: functional, organism-based
How it was run: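 BALB/c mice (n = 4/group) were given 100 μl of glycolipid at 20 μg/ml in saline i.v., or 100 μl of 1% DMSO. Spleens were harvested after 72 h and splenocyte subsets counted by flow cytometry: mature DCs as CD11c+/CD80+/CD86+, activated NK as U5A2-13Ag+/CD3−/CD69+, activated NKT as U5A2-13Ag+/CD3+/CD69+. Assays were run in duplicate, mean ± SD.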

HeLa [17] = assay: Activation of TCR in human HeLa cells overexpressing CD1d assessed as increase in CD3epsilon phosphorylation; type: cell-based; how it was run: as §3
Mus musculus [18] = assay: Induction of KC secretion in BALB/c mouse serum at 2 ug, iv after 2 hrs relative to control; type: functional; how it was run: as §1
Mus musculus [19] = assay: Induction of IFN-gamma secretion in BALB/c mouse serum at 2 ug, iv after 18 hrs relative to control; type: functional; how it was run: as §1
HeLa [20] = assay: Activation of TCR in human HeLa cells overexpressing CD1d assessed as increase in CREB phosphorylation; type: cell-based; how it was run: as §3
dendritic [21] = assay: Activation of TCR in human immature dendritic cells assessed as increase in CD3epsilon phosphorylation; type: cell-based; how it was run: as §3
Mus musculus [22] = assay: Induction of TNFalpha secretion in BALB/c mouse serum at 2 ug, iv after 18 hrs relative to control; type: functional; how it was run: as §1
[23] = Induction of RANTES secretion in human CD161+ CD3+ NKT cells at 10 ug/ml after 18 hrs relative to basal level; type: functional; how it was run: as §2
[24] = Induction of IL10 secretion in human CD161+ CD3+ NKT cells at 10 ug/ml after 18 hrs relative to basal level; type: functional; how it was run: as §2
[25] = Induction of IL3 secretion in human CD161+ CD3+ NKT cells at 10 ug/ml after 18 hrs relative to basal level; type: functional; how it was run: as §2
[26] = Induction of IL6 secretion in human CD161+ CD3+ NKT cells at 10 ug/ml after 18 hrs relative to basal level; type: functional; how it was run: as §2
[27] = Induction of IL15 secretion in human CD161+ CD3+ NKT cells at 10 ug/ml after 18 hrs relative to basal level; type: functional; how it was run: as §2
Mus musculus [28] = assay: Induction of IL4 secretion in BALB/c mouse serum at 2 ug, iv after 2 hrs relative to control; type: functional; how it was run: as §1
Mus musculus [29] = assay: Induction of IL12p40 secretion in BALB/c mouse serum at 2 ug, iv after 18 hrs relative to control; type: functional; how it was run: as §1
Mus musculus [30] = assay: Induction of MIPbeta secretion in BALB/c mouse serum at 2 ug, iv after 2 hrs relative to control; type: functional; how it was run: as §1
[31] = Induction of IL2 secretion in human CD161+ CD3+ NKT cells at 10 ug/ml after 18 hrs relative to basal level; type: functional; how it was run: as §2
[32] = Induction of IL8 secretion in human CD161+ CD3+ NKT cells at 10 ug/ml after 18 hrs relative to basal level; type: functional; how it was run: as §2
Mus musculus [33] = assay: Induction of IL1-beta secretion in BALB/c mouse serum at 2 ug, iv after 18 hrs relative to control; type: functional; how it was run: as §1

Structure (SMILES) | Activity (Mus musculus [1]) | Activity [2] | Activity (4T1) | Activity (dendritic [3]) | Activity [4] | Activity (Mus musculus [5]) | Activity (Mus musculus [6]) | Activity (Mus musculus [7]) | Activity (Mus musculus [8]) | Activity (Mus musculus [9]) | Activity (Mus musculus [10]) | Activity (dendritic [11]) | Activity [12] | Activity (Mus musculus [13]) | Activity [14] | Activity [15] | Activity (Mus musculus [16]) | Activity (HeLa [17]) | Activity (Mus musculus [18]) | Activity (Mus musculus [19]) | further results
CCCCCCCCCCCCCCCCCCCCCCCCCC(=O)N[C@@H](CO[C@H]1O[C@H](CO)[C@H](O)[C@H](O)[C@H]1O)[C@H](O)[C@H](O)CCCCCCCCCCCCCC [RGI-7000] | 2.6 | 3.5 | Active | 68 | 3.9 | 3.6 | 3.2 | 18.7 | 3 | 13.1 | Active | 30 | 0.9 | 15.1 | 3.4 | 1.4 | Active | 7.3 | 30.5 | 300 | Activity (HeLa [20]): 32; Activity (dendritic [21]): 10.8; Activity (Mus musculus [22]): 51; Activity [23]: 1.6; Activity [24]: 1.2; Activity [25]: 1.9; Activity [26]: 1.8; Activity [27]: 2.6; Activity (Mus musculus [28]): 240; Activity (Mus musculus [29]): 2.8; Activity (Mus musculus [30]): 3.6; Activity [31]: 2.3; Activity [32]: 1.7; Activity (Mus musculus [33]): 7.8
CCCCCCCCCCCCCCCCCCCCCCCCCC(=O)N[C@@H](CO[C@H]1O[C@H](CO)[C@H](O)[C@H](O)[C@H]1O)[C@H](O)[C@H](O)CCc1ccccc1 | 2.1 | 4.3 | Active | 158 | 2.7 | 2.2 | 6.6 | 32.9 | 38.8 | 7.9 | Active | 35 | 2 | 12.6 | 6.6 | 1.8 | Active | 7.3 | 19.2 | 122.5 | Activity (HeLa [20]): 41; Activity (dendritic [21]): 17.3; Activity (Mus musculus [22]): 2.3; Activity [23]: 2.5; Activity [24]: 1.2; Activity [25]: 1.7; Activity [26]: 2.8; Activity [27]: 2.3; Activity (Mus musculus [28]): 115; Activity (Mus musculus [29]): 3.5; Activity (Mus musculus [30]): 5.3; Activity [31]: 2.8; Activity [32]: 3; Activity (Mus musculus [33]): 3.4

From ChEMBL document CHEMBL1145518, “Potent immune-modulating and anticancer effects of NKT cell stimulatory glycolipids” (2007)
